# Source: ChEMBL document CHEMBL2177069, “Novel peptidomimetic compounds containing redox active chalcogens and quinones as potential anticancer agents” (Eur J Med Chem, 2012)
# How the values were obtained:
# [1] = tested on: SK-MEL-28; assay: Cytotoxicity against human SK-MEL-28 cells; type: functional
# [2] = tested on: NCI-H23; assay: Cytotoxicity against human NCI-H23 cells; type: functional
# [3] = tested on: Hs-578T; assay: Cytotoxicity against human Hs578T cells; type: functional
# [4] = tested on: SF-539; assay: Cytotoxicity against human SF539 cells; type: functional
# [5] = tested on: SNB-75; assay: Cytotoxicity against human SNB75 cells; type: functional
# [6] = tested on: TK-10; assay: Cytotoxicity against human TK10 cells; type: functional
# [7] = tested on: HT-29; assay: Cytotoxicity against human HT-29 cells; type: functional
# [8] = tested on: OVCAR-5; assay: Cytotoxicity against human OVCAR5 cells; type: functional
# [9] = tested on: A498; assay: Cytotoxicity against human A498 cells after 24 hrs by MTT assay; type: functional, cell-based; conditions: A498, 24 h
# Summary of the method: (§1)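 MTT assay. Cells were seeded at 50,000 cells/mL in medium with 10% fetal calf serum and grown for two days at 37 °C, 10% CO2. Serial dilutions of compound were then added for 24 h. MTT was added (final 0.5 mg/mL) for 2 h, and the formazan was pelleted, washed, dissolved in isopropanol with 0.4% HCl and read at 590 nm. IC50 is the concentration giving 50% of untreated-control absorbance, taken from dose-response curves; mean of two parallel experiments.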
# [10] = tested on: A-431; assay: Cytotoxicity against human A431 cells after 24 hrs by MTT assay; type: functional, cell-based; conditions: A-431, 24 h; summary of the method: as §1
# [11] = tested on: OVCAR-3; assay: Cytotoxicity against human OVCAR3 cells; type: functional
# [12] = tested on: HUVEC; assay: Cytotoxicity against human HUVEC cells after 24 hrs by MTT assay; type: cell-based; summary of the method: as §1
# [13] = tested on: PC-3; assay: Cytotoxicity against human PC3 cells; type: functional
# [14] = tested on: SK-MEL-5; assay: Cytotoxicity against human SK-MEL-5 cells; type: functional
# [15] = tested on: MDA-MB-435; assay: Cytotoxicity against human MDA-MB-435 cells; type: functional
# [16] = tested on: HOP-62; assay: Cytotoxicity against human HOP62 cells; type: functional
# [17] = tested on: SF-295; assay: Cytotoxicity against human SF295 cells; type: functional
# [18] = tested on: SW-620; assay: Cytotoxicity against human SW620 cells; type: functional
# [19] = tested on: UO-31; assay: Cytotoxicity against human UO31 cells; type: functional
# [20] = tested on: HL-60; assay: Cytotoxicity against human HL60 cells; type: functional
# [21] = tested on: T47D; assay: Cytotoxicity against human T47D cells; type: functional
# [22] = tested on: HCT-15; assay: Cytotoxicity against human HCT15 cells; type: functional
# [23] = tested on: M14; assay: Cytotoxicity against human M14 cells; type: functional
# [24] = tested on: Saccharomyces cerevisiae; assay: Growth inhibition of PST2-deficient Saccharomyces cerevisiae YDR032C mutant at 20 ug/disc 24 to 48 hrs by agar diffusion assay; type: functional; conditions: read-out: DIZ
# Summary of the method: (§2)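 S. cerevisiae deletion mutants or wild type grown on YPD, seeded into liquid agar medium at an optical density of 0.1. 6 mm paper discs soaked with methanolic compound solution were placed on the plates and incubated at 30 °C. Growth was checked after 1 and 2 days, and the inhibition zone diameter was recorded in mm.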
# [25] = tested on: HCC 2998; assay: Cytotoxicity against human HCC2998 cells; type: functional
# [26] = tested on: NCI-H460; assay: Cytotoxicity against human NCI-H460 cells; type: functional
# [27] = tested on: LOX IMVI; assay: Cytotoxicity against human LOXIMVI cells; type: functional
# [28] = tested on: SN12C; assay: Cytotoxicity against human SN12C cells; type: functional
# [29] = tested on: MCF7; assay: Cytotoxicity against human MCF7 cells after 24 hrs by MTT assay; type: functional, cell-based; conditions: MCF7, 24 h; summary of the method: as §1
# [30] = tested on: COLO 205; assay: Cytotoxicity against human COLO205 cells; type: functional
# [31] = tested on: BT-549; assay: Cytotoxicity against human BT549 cells; type: functional
# [32] = tested on: MDA-MB-468; assay: Cytotoxicity against human MDA-MB-468 cells; type: functional
# [33] = tested on: A549; assay: Cytotoxicity against human A549 cells; type: functional
# [34] = tested on: Saccharomyces cerevisiae; assay: Growth inhibition of GTT2-deficient Saccharomyces cerevisiae YLL060C mutant at 20 ug/disc after 24 to 48 hrs by agar diffusion assay; type: functional; conditions: read-out: DIZ; summary of the method: as §2
# [35] = tested on: RPMI-8226; assay: Cytotoxicity against human RPMI8226 cells; type: functional
# [36] = tested on: NCI-H322M; assay: Cytotoxicity against human NCI-H322M cells; type: functional
# [37] = tested on: HCT-116; assay: Cytotoxicity against human HCT116 cells; type: functional
# [38] = tested on: UACC-62; assay: Cytotoxicity against human UACC62 cells; type: functional
# [39] = tested on: U-251; assay: Cytotoxicity against human U251 cells; type: functional
structure (smiles),measurement,setting,value
CC1=C([Se]CC(OC(=O)[C@@H](CSSC(C)(C)C)NC(=O)C(C)(C)C)C(=O)NCCCCCC(=O)OCc2ccccc2)C(=O)c2ccccc2C1=O (stereo not given in full),GI50,[1],1.91 µM
same,LC50,[1],6.46 µM
same,TGI,[1]; read-out: pTGI (converted),3.55 µM
same,GI50,[2],2.4 µM
same,LC50,[2],> 100 µM
same,TGI,[2]; read-out: pTGI (converted),7.08 µM
same,GI50,[3],2.19 µM
same,LC50,[3],> 100 µM
same,TGI,[3]; read-out: pTGI (converted),5.5 µM
same,GI50,[4],1.91 µM
same,LC50,[4],5.89 µM
same,TGI,[4]; read-out: pTGI (converted),3.39 µM
same,GI50,[5],1.38 µM
same,LC50,[5],5.13 µM
same,TGI,[5]; read-out: pTGI (converted),2.69 µM
same,GI50,[6],2.4 µM
same,LC50,[6],8.13 µM
same,TGI,[6]; read-out: pTGI (converted),4.47 µM
same,GI50,[7],2.69 µM
same,LC50,[7],> 100 µM
same,TGI,[7]; read-out: pTGI (converted),7.41 µM
same,GI50,[8],2.57 µM
same,LC50,[8],17.4 µM
same,TGI,[8]; read-out: pTGI (converted),5.5 µM
same,IC50,[9],13 µM
same,IC50,[10],4 µM
same,GI50,[11],1.86 µM
same,LC50,[11],6.17 µM
same,TGI,[11]; read-out: pTGI (converted),3.39 µM
same,IC50,[12],10 µM
same,GI50,[13],1.51 µM
same,LC50,[13],8.71 µM
same,TGI,[13]; read-out: pTGI (converted),3.63 µM
same,GI50,[14],1.91 µM
same,LC50,[14],5.89 µM
same,TGI,[14]; read-out: pTGI (converted),3.31 µM
same,GI50,[15],2.29 µM
same,LC50,[15],25.1 µM
same,TGI,[15]; read-out: pTGI (converted),5.5 µM
same,GI50,[16],1.02 µM
same,LC50,[16],9.12 µM
same,TGI,[16]; read-out: pTGI (converted),3.02 µM
same,GI50,[17],0.316 µM
same,LC50,[17],> 100 µM
same,TGI,[17]; read-out: pTGI (converted),1.95 µM
same,GI50,[18],2.29 µM
same,LC50,[18],15.8 µM
same,TGI,[18]; read-out: pTGI (converted),5.25 µM
same,GI50,[19],1.48 µM
same,LC50,[19],6.76 µM
same,TGI,[19]; read-out: pTGI (converted),3.16 µM
same,GI50,[20],2.51 µM
same,LC50,[20],> 100 µM
same,TGI,[20]; read-out: pTGI (converted),6.03 µM
same,GI50,[21],2.19 µM
same,LC50,[21],> 100 µM
same,TGI,[21]; read-out: pTGI (converted),6.46 µM
same,GI50,[22],3.24 µM
same,LC50,[22],66.1 µM
same,TGI,[22]; read-out: pTGI (converted),12.9 µM
same,GI50,[23],2.04 µM
same,LC50,[23],7.94 µM
same,TGI,[23]; read-out: pTGI (converted),4.07 µM
same,zone of inhibition at 20 µg/disc,[24],11 mm
same,GI50,[25],2.19 µM
same,LC50,[25],7.24 µM
same,TGI,[25]; read-out: pTGI (converted),3.98 µM
same,GI50,[26],0.631 µM
same,LC50,[26],9.55 µM
same,TGI,[26]; read-out: pTGI (converted),2.51 µM
same,GI50,[27],2.57 µM
same,LC50,[27],42.7 µM
same,TGI,[27]; read-out: pTGI (converted),7.59 µM
same,GI50,[28],2 µM
same,LC50,[28],7.59 µM
same,TGI,[28]; read-out: pTGI (converted),3.89 µM
same,IC50,[29],8 µM
same,GI50,[30],1.82 µM
same,CC50,[30]; read-out: pLC50 (the source's name) (converted),6.76 µM
same,TGI,[30]; read-out: pTGI (converted),3.47 µM
same,GI50,[31],1.78 µM
same,LC50,[31],5.62 µM
same,TGI,[31]; read-out: pTGI (converted),3.16 µM
same,GI50,[32],2.19 µM
same,LC50,[32],8.51 µM
same,TGI,[32]; read-out: pTGI (converted),4.37 µM
same,GI50,[33],2.09 µM
same,LC50,[33],> 100 µM
same,TGI,[33]; read-out: pTGI (converted),5.37 µM
same,zone of inhibition at 20 µg/disc,[34],12 mm
same,GI50,[35],2.34 µM
same,LC50,[35],> 100 µM
same,TGI,[35]; read-out: pTGI (converted),6.76 µM
same,GI50,[36],0.398 µM
same,LC50,[36],> 100 µM
same,TGI,[36]; read-out: pTGI (converted),2.29 µM
same,GI50,[37],1.55 µM
same,LC50,[37],8.91 µM
same,TGI,[37]; read-out: pTGI (converted),3.72 µM
same,GI50,[38],1.95 µM
same,LC50,[38],8.13 µM
same,TGI,[38]; read-out: pTGI (converted),3.98 µM
same,GI50,[39],1.26 µM
same,LC50,[39],6.31 µM
same,TGI,[39]; read-out: pTGI (converted),2.82 µM
